Source: ChEMBL document CHEMBL3272284, “Drugs derived from cannabinoids. 6. Synthesis of cyclic analogues of dimethylheptylpyran” (1976)
Activity calls are given as the source filed them. The calls are words filed in the database; no cut-off is given here.

Columns and labels:
[1] = tested on: Rattus norvegicus; experiment: Antihypertensive activity in rat assessed as reduction of blood pressure at 0.1 mg/kg, po; type: functional; set-up: scale not given: the % may be the effect or the level left
Procedure, shortened: (§1)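 Cardiovascular screen in hypertensive rats. Compounds were given orally and blood pressure was measured after dosing, with readings taken at 3 h and over 24 h. Activity is expressed as percent decrease in blood pressure.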

[2] = tested on: Rattus norvegicus; experiment: Antihypertensive activity in rat assessed as reduction of blood pressure at 10 mg/kg, po after 24 hrs; type: functional; set-up: scale not given: the % may be the effect or the level left; procedure, shortened: as §1
[3] = tested on: Rattus norvegicus; experiment: Antihypertensive activity in rat assessed as reduction of blood pressure at 10 mg/kg, po after 3 hrs; type: functional; set-up: scale not given: the % may be the effect or the level left; procedure, shortened: as §1
[4] = tested on: Mus musculus; experiment: […] activity in mouse assessed as protection against audiogenic seizure up to 30 mg/kg, po; type: functional, organism-based; set-up: dose 30 mg/kg
[5] = tested on: Mus musculus; experiment: Central nervous system activity in mouse assessed as fighting at 10 mg/kg, po; type: functional, organism-based; set-up: dose 10 mg/kg
[6] = tested on: Rattus norvegicus; experiment: Antidepressant activity in rat assessed as motor activity at 5 mg/kg, po; type: functional, organism-based; set-up: dose 5 mg/kg
[7] = tested on: Rattus norvegicus; experiment: Antihypertensive activity in po dosed rat assessed as reduction of blood pressure; type: functional, organism-based; procedure, shortened: as §1

Compound | Activity [1] [%] | Activity [2] [%] | Activity [3] [%] | Activity [4] | Activity [5] | Activity [6] | Activity [7]
CCCCCC(C)C(C)c1cc(O)c2c(c1)OC(C)(C)C1=C2CC(C)CC1 (stereo not given) | 8 | 38 | – | – | – | – | –
CCCCCC1Cc2c(cc(O)c3c2OC(C)(C)C2=C3CC(C)CC2)C1C (stereo not given) | – | – | 6 | inactive | inactive | inactive | –
CCCCCC1Cc2c(cc3c(c2O)C2=C(CCC(C)C2)C(C)(C)O3)C1C (stereo not given) | – | – | – | inactive | inactive | inactive | inactive
